UHRF1 MBD2 ctr – blocks human UHRF1 binding to methylated DNA | UHRF1 binding to methylated oligo, TR-FRET | inhibition, % at 4.4 µM | 370,000 tested, 0.75% active;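 also: UHRF1 SRA domain binding a hemimethylated CpG hairpin DNA probe; 0% = median of test compound wells and 100% = reference inhibitor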
Arr AP2 block – inhibitors of human beta-arrestin and AP2 interaction. FITC-arrestin peptide / GST-AP2 beads, flow cytometry; AP2 beta2 appendage carries R879A mutation. inhibition, % at 10 µM. 340,000 tested, 0.31% active;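 active = inhibition above a set limit, near 3 SD of compounds lacking own fluorescence, cut at about 54% in these data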;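 also: plate controls were DMSO wells for no effect and 5 µM unlabelled arrestin peptide for full effect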
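System: GST-AP2 R879A glutathione beads; medium: PBS, Tween 20 0.05%, BSA 0.1%; reagent: fluorescein-tagged arrestin peptide at 50 nM final; schedule: pre-incubation 12 min, peptide binding 1 h, room temperature; detection: flow cytometry, FL1 (488/535 nm); read-out: inhibition as reduced fluorescein signal on beads, percent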
Rin1 Abl inh – blocks binding of human Rin1 to Abl; P00519+Q13671; TR-FRET Rin1/Abl binding, biochemical; inhibition, % at 7.35 µM; 360,000 tested, 0.4% active; AID 588664; in the data active = inhibition above about 5%, passing the limit was not always enough
ABHD5-PLIN5 inh – inhibitors of human ABHD5-perilipin-5 interaction. Q00G26+Q8WTS1. Split G. princeps luciferase complementation, luminescence, 4 h. inhibition, % at 4 µM. 360,000 tested, 0.78% active. AID 602281;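 active = inhibition above the mean inhibition across every tested compound plus 3 SD, cut at about 22% in these data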;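 also: 0% = DMSO only wells and the 100% control is not disclosed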
MBD2 DNA inh – blocks human MBD2 binding to methylated DNA. 370,000 tested, 0.31% active. TR-FRET, MBD2 binding to methylated oligonucleotide. Q9UBB5. inhibition, % at 4.4 µM; in the data active = inhibition above about 13%
Beta2AR agonist – agonists of human beta-2 adrenergic receptor inducing internalization | P07550 | Am2.2-beta2AR cells, FAP receptor internalization, flow cytometry | response, % (test concentration not listed) | 340,000 tested, 0.43% active;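 active = response above a set limit, near 3 SD of response in nonfluorescent compounds, cut at about 42% in these data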
Target sequence (P07550 whole entry, looked up): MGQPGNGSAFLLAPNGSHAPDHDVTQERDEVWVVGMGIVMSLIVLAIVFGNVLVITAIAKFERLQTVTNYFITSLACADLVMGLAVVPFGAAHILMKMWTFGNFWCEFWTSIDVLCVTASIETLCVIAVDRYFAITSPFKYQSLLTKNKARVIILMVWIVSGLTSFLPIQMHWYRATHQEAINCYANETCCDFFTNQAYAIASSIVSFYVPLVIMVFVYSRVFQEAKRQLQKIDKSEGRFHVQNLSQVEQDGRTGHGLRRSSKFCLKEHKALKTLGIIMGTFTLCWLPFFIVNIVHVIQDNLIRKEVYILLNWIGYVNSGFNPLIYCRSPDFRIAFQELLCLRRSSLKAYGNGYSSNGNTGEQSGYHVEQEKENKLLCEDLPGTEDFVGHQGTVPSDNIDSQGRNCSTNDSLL
UHRF1 DNA bind – counter-screen for MBD2 inhibitors: human UHRF1 methylated DNA binding inhibitors. shares compounds with MBD2 DNA inh. UHRF1 binding to methylated oligonucleotide, TR-FRET. 1,000 tested, 25% active. AID 720530. inhibition, % at 4.4 µM;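 also: UHRF1 SRA domain binding a labeled hemimethylated CpG hairpin DNA; 0% = vehicle only and 100% = reference inhibitor with vehicle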
MBD2 confirm – MBD2-DBD methyl-DNA binding inhibition, TR-FRET confirmation; AID 720531; inhibition, % at 4.4 µM; shares compounds with MBD2 DNA inh; 1,000 tested, 26% active; TR-FRET MBD2-DBD binding to methylated oligonucleotide; in the data active = inhibition above about 14%
An asterisk follows results filed as active; x = no result shown. An excerpt weighted towards active compounds, which were near 2.5% of everything screened. Rule as the data show it, unless noted: active = inhibition above about 21%; inactive = the rest.

SMILES	UHRF1 MBD2 ctr	Arr AP2 block	Rin1 Abl inh	ABHD5-PLIN5 inh	MBD2 DNA inh	Beta2AR agonist	UHRF1 DNA bind	MBD2 confirm
CC[C@]12c3[nH]c4cc(-c5ccco5)ccc4c3CCN1C(=O)[C@@H](CC(=O)NCc1ccc(OC)c(OC)c1)C[C@@H]2C(=O)N1CCN(C(=O)C2CC2)CC1	-2	-1	-3	0	3	1	x	x
CC1CCC(C(C)C)C(OC(=O)Cn2c(-c3ccc(Br)cc3)[n+](C)c3ccccc32)C1 (stereo not drawn)	-2	6	2	17	0	15	x	x
CCOC(=O)[C@]12CCCC3=C1N(CCC3)C(=O)[C@@H](CC(=O)N1CCCCC1)C2	1	x	x	x	-3	x	x	x
CC1CCCN(S(=O)(=O)c2ccc(NC(=O)CNC3CCCC3)cc2)C1 (stereo not drawn)	2	6	-2	-8	1	4	x	x
Cc1ccc(-n2c(Cc3cccs3)nnc2SCC(=O)Nc2cccc3ccccc23)cc1	2	x	x	x	4	x	x	x
C=CCNC(=O)CN(C(=O)c1csc2ccc(Cl)cc12)c1cccc(Br)c1	-3	x	x	x	-3	x	x	x
O=C(COCc1ccccc1)N1CC[C@H]2[C@H](CCCN2Cc2cc(F)cc(F)c2)C1	-3	x	x	x	-2	x	x	x
Cc1ccc(SCCN2CCC(C(C)(C)C)CCC2=O)cc1 (stereo not drawn)	30*	3	2	-3	14*	0	5	4
CCCc1nc2ccc(C(=O)OC)cn2c1Cc1cccc(F)c1	26*	x	-2	6	17*	x	10	5
C(#Cc1ccccc1)C[N+]1(CC#Cc2ccccc2)CCCC1	1	-5	-3	1	-2	5	x	x
COc1cccc(C(c2c(C)[nH]n(-c3ccccc3)c2=O)c2c(C)[nH]n(-c3ccccc3)c2=O)c1O	21*	27	6	9	21*	8	-4	0
CS(=O)(=O)Cc1cc(N2CCCC2)nc(-c2ccccc2)n1	-1	-16	2	-2	20*	-13	6	3
O=C(NN=Cc1ccc(-c2ccccc2)cc1)c1cc(-c2ccc(Cl)cc2)n[nH]1	0	x	x	x	2	x	x	x
COc1ccc(N(C)S(=O)(=O)c2cccc(C(=O)OCC(=O)N(C)c3ccccc3)c2)cc1	-2	-21	3	-6	16*	0	9	4
O=C(CSc1cccc[n+]1[O-])Nc1cc([N+](=O)[O-])ccc1Cl	1	-5	1	-10	13*	2	10	5
O=C(/C=C/c1ccc(O)c([N+](=O)[O-])c1)c1ccc2ccccc2c1	0	20	-1	14	44*	14	4	-1
CN(CCc1ccccc1)C(=O)c1ccc(NC(=O)Cc2cccc(NC(=O)C3CCN(C(=O)C4CCC4)CC3)c2)cc1	1	10	-3	6	0	-6	x	x
O=C1OCC(c2ccccc2)=C1c1ccccc1	21*	32	5	1	22*	-12	36*	38*
COc1ccc(/C=C(\C#N)C(=O)N2CCOCC2)cc1Br	1	32	0	5	41*	7	4	2
CC(C)C(=O)Nc1ccc(NC(=O)c2ccc3c(c2)OCO3)cc1	-1	14	-4	3	1	2	x	x
CN(C)/C=C1\N=C(c2ccc(Cl)cc2Cl)OC1=O	18	1	-2	3	16*	-12	7	4
Cc1ncc(CN2CCCC(C(=O)Nc3ccc(-c4ccco4)cc3)C2)n1C (stereo not drawn)	-1	-5	-6	12	-6	4	x	x
O=C(/C=C/c1ccco1)NC(=S)Nc1cccc(C(=O)O)c1	70*	0	5	8	17*	-5	56*	18*
O=C(CCNC(=O)C1CCN(S(=O)(=O)c2ccccc2)CC1)NCc1cccc(Cl)c1	4	26	0	-2	3	15	x	x
CCOC(=O)[C@@]12CN(C(=O)OC(C)(C)C)CC=C1N(Cc1ccc(OC)cc1)C(=O)[C@H]2CC(=O)NCc1ccc(C)o1	0	x	x	x	0	x	x	x
SMILES	UHRF1 MBD2 ctr	Arr AP2 block	Rin1 Abl inh	ABHD5-PLIN5 inh	MBD2 DNA inh	Beta2AR agonist	UHRF1 DNA bind	MBD2 confirm
COC(=O)c1cccc(OCC(C)CN2CCC(C(O)(c3ccccc3)c3ccccc3)CC2)c1 (stereo not drawn)	-2	x	x	x	-8	x	x	x
COc1ccc(NC(=O)c2noc3c2CCC3)cc1	31*	16	4	1	13*	-1	17	8
CCOC(=O)c1c[nH]c(=S)n(-c2ccccc2)c1=O	-1	-6	-1	0	37*	-2	1	3
COc1ccc(S[C@]2(C(=O)NCc3ccccc3)CC(=O)N[C@@H]2c2ccc(OC)cc2)cc1	-1	x	x	x	2	x	x	x
COc1ccc(N/C=C2/Sc3ccccc3NC2=O)cc1	3	0	3	-6	2	-2	x	x
FC(F)(F)c1cc(CNC2CCC23CCCCC3)ccc1Cl (stereo not drawn)	-1	x	x	x	-7	x	x	x
CCCOc1ccc(N2C(=O)CC(N(Cc3ccco3)C(=O)CCC(=O)O)C2=O)cc1 (stereo not drawn)	2	12	0	-6	16*	-7	4	2
CNC(=O)c1sc(-c2ccc(Cl)cc2)nc1C	-4	30	1	4	-7	10	x	x
O=C(CNC(=O)c1ccccc1)OCN1C(=O)c2ccccc2C1=O	2	0	-2	12	15*	0	8	4
CCC(NC(=O)c1ccc2c(c1)c(C)c(C)n2Cc1ccc(-c2ccccc2C#N)cc1)c1ccccc1 (stereo not drawn)	4	x	x	x	7	x	x	x
Cc1ccc(C2NC(=S)NC3=C2C(=O)CCC3)cc1 (stereo not drawn)	24*	0	-5	0	14*	2	1	2
COc1ccc(-c2nc3c4ccccc4ccn3c2Cc2ccc(C)cc2)cc1OC	10	x	0	1	4	x	x	x
O=C(Cc1coc2cc3c(cc12)CCC3)OCc1cc(=O)n2c(n1)sc1ccccc12	16	14	0	-6	16*	-2	19	14*
c1ccc(-n2nc3c(ccc4cnnc43)[nH]2)cc1	19	6	-2	-1	15*	1	4	4
CC(C)(N[C@@H](Cc1ccccc1)C(=O)NCCc1c[nH]c2ccccc12)C(=O)NC1CCCCC1	1	x	x	x	-2	x	x	x
CCCn1nnc(NC(=O)COc2ccc(Cl)cc2)n1	23*	25	4	2	14*	-6	6	2
